The source made the active and inactive calls. No cut-off for these calls is given here.
Tests used:
[1] = Plasma protein binding in rat at 0.67 to 0.89 […] after 30 mins by ultrafiltration; type: ADME, cell-free; conditions: read-out: PPB (converted)
Outline: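 Rat serum was diluted 10-fold in 66 mM phosphate buffer (pH 7.4) containing [11C]radioligand (0.67–0.89 MBq) and incubated 30 min at 30 °C. It was then ultrafiltered by centrifugation at 2000 rpm for 15 min. Radioactivity in whole plasma and in filtrate was counted to give % bound (mean, n=3).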

Glutamate NMDA receptor [2] = experiment: Binding affinity to glycine binding site of NMDA receptor in rat brain; type: tissue-based
[3] = biological target: T1, Glutamate NMDA receptor (Rattus norvegicus) (UniProt P35439+Q00959+Q00960+Q00961+Q62645+Q8VHN2+Q9R1M7); experiment: Binding affinity to glycine binding site of NMDA receptor in cerebellum of rat brain by autoradiography; type: tissue-based; conditions: tested as the 11C-labelled form
Outline: (§1)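 Rat brain sagittal sections were preincubated 30 min at 25 °C in 50 mM Tris–HCl (pH 7.4), then incubated 30 min at 25 °C with the [11C]radioligand (1.59–2.13 nM). Sections were rinsed twice for 3 min in cold buffer, dipped in cold water, dried, and exposed to imaging plates for 60 min. Nonspecific binding was taken with the corresponding unlabeled ligand; specific binding is given per region.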

[4] = n-Octanol-sodium phosphate buffer partition coefficient, log D at pH 7.4 after 15 mins by shake-flask method; type: physicochemical
Outline: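 Compound (1–2 mg) was shaken 15 min at ambient temperature in n-octanol and 10 mM phosphate buffer (pH 7.4). The mixture was centrifuged at 2500 rpm for 5 min, and both layers were analysed by HPLC (n=3).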

[5] = biological target: T1, Glutamate NMDA receptor (Rattus norvegicus); experiment: Binding affinity to glycine binding site of NMDA receptor in thalamus of rat brain by autoradiography; type: tissue-based; conditions: tested as the 11C-labelled form; outline: as §1
Glutamate NMDA receptor [6] = experiment: Displacement of [3H]MDL-105519 from glycine binding site of NMDA receptor in rat cortical membrane by liquid scintillation counting; type: cell membranes
Outline: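 Washed rat cortical membranes in 50 mM Tris–HCl (pH 8.0) were incubated 45 min at 4 °C with [3H]MDL-105,519 (2 nM) plus buffer or displacer. Nonspecific binding was defined with excess unlabeled glycine. Samples were filtered on GF/B, washed three times with ice-cold buffer, and counted by liquid scintillation. Ki came from three determinations, each in triplicate.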

[7] = biological target: T1, Glutamate NMDA receptor (Rattus norvegicus); experiment: Binding affinity to glycine binding site of NMDA receptor in hippocampus of rat brain by autoradiography in presence of glycine-site antagonist methoxy-MDL-104653; type: tissue-based; conditions: tested as the 11C-labelled form
Outline: (§2)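 Hippocampal binding on rat brain slices: 30 min at 25 °C in 50 mM Tris–HCl (pH 7.4) with [11C]radioligand (1.59–2.13 nM), with or without a glycine-site drug (agonists at 1 mM). Slices were rinsed, dried and exposed to imaging plates for 60 min. PSL with drug was divided by PSL without drug to give % total binding, averaged over at least triplicate sections from three animals.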

[8] = biological target: T1, Glutamate NMDA receptor (Rattus norvegicus); experiment: Binding affinity to glycine binding site of NMDA receptor in cerebral cortex of rat brain by autoradiography; type: tissue-based; conditions: tested as the 11C-labelled form; outline: as §1
[9] = biological target: T1, Glutamate NMDA receptor (Rattus norvegicus); experiment: Binding affinity to glycine binding site of NMDA receptor in striatum of rat brain by autoradiography; type: tissue-based; conditions: tested as the 11C-labelled form; outline: as §1
[10] = biological target: T1, Glutamate NMDA receptor (Rattus norvegicus); experiment: Binding affinity to glycine binding site of NMDA receptor in hippocampus of rat brain by autoradiography in presence of glycine-site antagonist L-703717; type: tissue-based; conditions: tested as the 11C-labelled form; outline: as §2
[11] = biological target: T1, Glutamate NMDA receptor (Rattus norvegicus); experiment: Binding affinity to glycine binding site of NMDA receptor in hippocampus of rat brain by autoradiography in presence of glycine-site antagonist MDL-105519; type: tissue-based; conditions: tested as the 11C-labelled form; outline: as §2
[12] = biological target: T1, Glutamate NMDA receptor (Rattus norvegicus); experiment: Binding affinity to glycine binding site of NMDA receptor in hippocampus of rat brain by autoradiography; type: tissue-based; conditions: tested as the 11C-labelled form; outline: as §1
[13] = biological target: T1, Glutamate NMDA receptor (Rattus norvegicus); experiment: Binding affinity to glycine binding site of NMDA receptor in hippocampus of rat brain by autoradiography in presence of glycine; type: tissue-based; conditions: tested as the 11C-labelled form; outline: as §2
[14] = biological target: T1, Glutamate NMDA receptor (Rattus norvegicus); experiment: Binding affinity to glycine binding site of NMDA receptor in hippocampus of rat brain by autoradiography in presence of glycine-site agonist D-serine; type: tissue-based; conditions: tested as the 11C-labelled form; outline: as §2
[15] = Biodistribution in ddY mouse cerebrum assessed per gram of tissue at 7.4 MBq, iv after 1 min by gamma counting; type: ADME, organism-based; conditions: in vivo
Outline: (§3)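 ddY mice (35–45 g) received about 7.4 MBq of [11C]radioligand in 0.2 ml into the tail vein and were decapitated at 1 or 30 min. Blood, cerebrum and cerebellum were gamma-counted with decay correction and expressed as % injected dose/g; tissue/blood ratios were derived. n=3 or 5.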

[16] = Biodistribution in ddY mouse cerebrum assessed per gram of tissue at 7.4 MBq, iv after 30 mins by gamma counting; type: ADME, organism-based; conditions: in vivo, 0.5 h; outline: as §3
[17] = Ratio of drug level in cerebellum to blood of ddY mouse at 7.4 MBq, iv after 1 min; type: ADME, organism-based; outline: as §3
Blood [18] = experiment: Biodistribution in ddY mouse blood assessed per gram of tissue at 7.4 MBq, iv after 1 min by gamma counting; type: ADME, organism-based; conditions: in vivo; outline: as §3
Blood [19] = experiment: Biodistribution in ddY mouse blood assessed per gram of tissue at 7.4 MBq, iv after 30 mins by gamma counting; type: ADME, organism-based; conditions: in vivo, 0.5 h; outline: as §3
[20] = Ratio of drug level in cerebrum to blood of ddY mouse at 7.4 MBq, iv after 30 mins; type: ADME, organism-based; outline: as §3
[21] = Ratio of drug level in cerebellum to blood of ddY mouse at 7.4 MBq, iv after 30 mins; type: ADME, organism-based; outline: as §3
Cerebellum [22] = experiment: Biodistribution in ddY mouse cerebellum assessed per gram of tissue at 7.4 MBq, iv after 30 mins by gamma counting; type: ADME, organism-based; conditions: in vivo, 0.5 h; outline: as §3
Cerebellum [23] = experiment: Biodistribution in ddY mouse cerebellum assessed per gram of tissue at 7.4 MBq, iv after 1 min by gamma counting; type: ADME, organism-based; conditions: in vivo; outline: as §3
[24] = Ratio of drug level in cerebrum to blood of ddY mouse at 7.4 MBq, iv after 1 min; type: ADME, organism-based; outline: as §3

SMILES: CCc1cc(Cl)cc2[nH]c(=O)c(-c3cccc(OC)c3)c(O)c12
- fraction unbound at 0.5 h [1]: 0.06
- Ki (Glutamate NMDA receptor [2]): 7.2 nM

SMILES: CNc1ccc(Cc2cccc(-c3c(O)c4ccc(Cl)cc4[nH]c3=O)c2)cc1
- Activity [3]: 30%
- logD at 0.25 h [4]: 3
- Activity [5]: Active
- Ki (Glutamate NMDA receptor [6]): 11.7 nM
- Activity [7]: 58%
- Activity [8]: Active
- Activity [9]: Active
- Activity [10]: 58%
- Activity [11]: 58%
- Activity [12]: 70%
- Activity [13]: 46%
- Activity [14]: 46%

SMILES: COc1cccc(-c2c(O)c3c(I)cc(Cl)cc3[nH]c2=O)c1
- Ki (Glutamate NMDA receptor [2]): 10.3 nM

SMILES: COc1cccc(-c2c(O)nc3cc(Cl)ccc3c2O)c1
- Ki (Glutamate NMDA receptor [2]): 167 nM

SMILES: CCc1cc(Cl)cc2[nH]c(=O)c(-c3cccc(NC)c3)c(O)c12
- Activity [3]: 75%
- Activity [5]: Active
- Ki (Glutamate NMDA receptor [6]): 11.8 nM
- Activity [7]: 64%
- Activity [8]: Active
- Activity [9]: Active
- Activity [10]: 64%
- Activity [11]: 64%
- Activity [12]: 89%
- Activity [13]: 59%
- Activity [14]: 59%

SMILES: CCc1cc(Cl)cc2[nH]c(=O)c(-c3cccc(O[11CH3])c3)c(O)c12
- Drug uptake [15]: 0.5 %ID
- Drug uptake [16]: 0.32 %ID/g
- Kp at 1 min [17]: 0.026
- Drug uptake (Blood [18]): 29.16 %ID
- Drug uptake (Blood [19]): 10.66 %ID/g
- Kp at 0.5 h [20]: 0.03
- Kp at 0.5 h [21]: 0.042
- Drug uptake (Cerebellum [22]): 0.44 %ID/g
- Drug uptake (Cerebellum [23]): 0.72 %ID
- Kp at 1 min [24]: 0.018

SMILES: COc1cccc(-c2c(O)c3c(N)cc(Cl)cc3[nH]c2=O)c1
- Ki (Glutamate NMDA receptor [6]): 119 nM

SMILES: CNc1cc(Cl)cc2[nH]c(=O)c(-c3cccc(OC)c3)c(O)c12
- Ki (Glutamate NMDA receptor [6]): 715 nM

— ChEMBL document CHEMBL1152423, “Development of N-[11C]methylamino 4-hydroxy-2(1H)-quinolone derivatives as PET radioligands for the glycine-binding site of NMDA receptors” (Bioorg Med Chem, 2009)
